Activity calls are given as the source filed them. The rule behind the calls is not given here.
Tests used:
[1] = system: Mus musculus; assay: Toxicity in Swiss mouse assessed as effect on body weight at 1000 mg/kg, ip measured after 30 days; format: organism-based; conditions: in vivo, 720 h
Procedure, shortened: (§1)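 Single 1000 mg/kg dose given to mice by gavage or ip injection, 3 mice per group. Survival and body weight followed against untreated controls over 30 days of observation.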

[2] = system: Plasmodium berghei; assay: Antiplasmodial activity against Plasmodium berghei NK65 infected in Swiss mouse assessed as reduction in parasitemia at 50 mg/kg, po administered via gavage for 3 consecutive days post infection measured on day 9 post infection relative to control; format: functional; design: scale not given: the % may be the effect or the level left
Procedure, shortened: (§2)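 P. berghei NK65 suppressive test: adult Swiss outbred mice (20±2 g) inoculated ip with 1×10^5 infected red cells, randomized to groups, dosed daily for three days by oral gavage or ip injection with test compound at 50 mg/kg in 3% (v/v) DMSO; CQ 20 mg/kg and vehicle groups in parallel. Giemsa-stained tail-blood smears on days 5, 7, 9; inhibition = [(C−T)/C]×100 versus untreated control.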

[3] = system: Plasmodium berghei; assay: Antiplasmodial activity against Plasmodium berghei NK65 infected in Swiss mouse assessed as mouse survival at 50 mg/kg, po administered for 3 consecutive days post infection measured on day 9 post infection (reference value: 19 +/- 5 days); format: functional
[4] = system: Plasmodium falciparum; assay: Antiplasmodial activity against chloroquine-sensitive schizont form of Plasmodium falciparum 3D7 infected in RBC after 72 hrs by SYBR green assay; format: functional, organism-based; conditions: 3D7, Erythrocyte
Procedure, shortened: (§3)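 Sorbitol-synchronized 3D7 cultures of each stage (or asynchronous) diluted to 0.5% parasitemia, 2% hematocrit, exposed to graded compound concentrations (0.05% DMSO) for 72 h in triplicate. Read-out: lysis buffer (20 mM Tris pH 7.5, 5 mM EDTA, 0.008% saponin, 0.08% Triton X-100) with SYBR green I 1:20000, fluorescence 485/535 nm, uninfected erythrocytes as background; IC50 by curve fitting versus drug-free growth.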

[5] = system: Plasmodium falciparum; assay: Antiplasmodial activity against chloroquine-sensitive trophozoite form of Plasmodium falciparum 3D7 infected in RBC after 72 hrs by SYBR green assay; format: functional, organism-based; conditions: 3D7, Erythrocyte; procedure, shortened: as §3
[6] = system: Plasmodium falciparum; assay: Antiplasmodial activity against chloroquine-sensitive blood parasite forms of Plasmodium falciparum 3D7 infected in RBC by SYBR green assay; format: functional, organism-based; conditions: 3D7, Erythrocyte
Procedure, shortened: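 3D7 blood-stage cultures, sorbitol-synchronized twice beforehand, used at 5-10% parasitemia with >80% rings, diluted to 0.5% parasitemia and 2% hematocrit with graded compound (0.05% DMSO), triplicate; artesunate and chloroquine controls. SYBR green I lysis-buffer fluorescence at 485/535 nm; IC50 from curve fit relative to drug-free medium.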

[7] = system: Plasmodium berghei; assay: Antiplasmodial activity against Plasmodium berghei NK65 infected in Swiss mouse assessed as reduction in parasitemia at 50 mg/kg, po administered via gavage for 3 consecutive days post infection measured on day 5 post infection relative to control; format: functional; design: scale not given: the % may be the effect or the level left; procedure, shortened: as §2
[8] = system: Plasmodium falciparum; assay: Antiplasmodial activity against chloroquine-sensitive asynchronous form of Plasmodium falciparum 3D7 infected in RBC after 72 hrs by SYBR green assay; format: functional, organism-based; conditions: 3D7, Erythrocyte; procedure, shortened: as §3
[9] = system: HepG2; assay: Cytotoxicity against human HepG2 cells assessed as reduction in cell viability after 24 hrs by MTT assay; format: cell-based; conditions: HepG2, 24 h
Procedure, shortened: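 HepG2 cells in RPMI-1640 with 10% heat-inactivated serum, seeded 5×10^3 per well, allowed to adhere 18 h at 37 °C, then exposed to compound (400–6.2 µM) for 24 h at 37 °C, 5% CO2. MTT (5 mg/mL) for 3 h, formazan dissolved in DMSO, absorbance 570 nm with 630 nm background; viability as percent of untreated control.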

[10] = Metabolic stability in rat liver microsomes assessed as compound remaining at 4 uM after 30 mins in presence of NADPH by HPLC analysis; format: ADME, microsome; conditions: read-out: Stability
Procedure, shortened: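 Rat pooled liver microsomes (final 2 mg/mL protein) in 0.1 M phosphate buffer pH 7.4 with 30 mM MgCl2 and 10 mM NADPH; compounds at 4 µM final; verapamil 0.1 mM positive control. Reactions quenched with ice-cold acetonitrile at set times; parent remaining measured by LC-MS/MS; first-order depletion rate used to derive half-life.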

[11] = Therapeutic index, ratio of EC50 for human HepG2 cells to IC50 for chloroquine-sensitive blood parasite forms of Plasmodium falciparum 3D7; format: toxicity; conditions: read-out: TI
[12] = system: Plasmodium falciparum; assay: Antiplasmodial activity against early ring stage form of Plasmodium falciparum assessed as induction of alterations in parasite morphology at 10 times IC50 concentration after 8 to 16 hrs by microscopic analysis; format: functional, organism-based
[13] = system: Mus musculus; assay: Toxicity in Swiss mouse assessed as survival at 1000 mg/kg, ip measured up to 30 days; format: organism-based; conditions: in vivo, 720 h; procedure, shortened: as §1
[14] = system: Plasmodium berghei; assay: Antiplasmodial activity against Plasmodium berghei NK65 infected in Swiss mouse assessed as reduction in parasitemia at 50 mg/kg, po administered via gavage for 3 consecutive days post infection measured on day 7 post infection relative to control; format: functional; design: scale not given: the % may be the effect or the level left; procedure, shortened: as §2
[15] = system: Plasmodium falciparum; assay: Antiplasmodial activity against chloroquine-sensitive ring form of Plasmodium falciparum 3D7 infected in RBC after 72 hrs by SYBR green assay; format: functional, organism-based; conditions: 3D7, Erythrocyte; procedure, shortened: as §3
[16] = system: Mus musculus; assay: Toxicity in Swiss mouse assessed as survival at 1000 mg/kg, po measured up to 30 days; format: organism-based; conditions: in vivo, 720 h; procedure, shortened: as §1
[17] = system: Plasmodium berghei; assay: Antiplasmodial activity against liver stage of luciferase-expressing transgenic Plasmodium berghei sporozoites infected in human HepG2 cells administered 18 hrs before infection and measured after 48 hrs by luciferase reporter gene assay; format: functional, organism-based
Procedure, shortened: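 HepG2 cells (3×10^3) plated overnight; compound (10^-4 to 10^-9 M) added 18 h before infection with 1×10^5 freshly isolated luciferase-expressing P. berghei sporozoites from Anopheles stephensi salivary glands; culture 48 h, luciferase activity taken as parasite viability; atovaquone positive control.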

[18] = system: Plasmodium falciparum; assay: Antiplasmodial activity against of male Plasmodium falciparum NF54 gametocytes assessed as inhibition of xanthurenic acid-stimulated gamete formation at 1 uM preincubated for 24 to 48 hrs followed by xanthurenic acid stimulation and measured after 20 mins by automated time-lapse microscopy relative to control; format: functional
Procedure, shortened: (§4)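 Mature NF54 gametocytes exposed to 1 µM compound (DMSO ≤0.25%) for 24 or 48 h, then activated by cooling 37→26 °C with 2.5 µM xanthurenic acid. Male: exflagellation by automated time-lapse microscopy at 20 min, three readings per well. Female: after 24 h at 26 °C, Cy3 anti-Pfs25 staining, four fields counted. Inhibition versus DMSO and 20 µM Gentian Violet controls; four independent repeats.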

[19] = system: Plasmodium berghei; assay: Antiplasmodial activity against Plasmodium berghei NK65 infected in Swiss mouse assessed as reduction in parasitemia at 50 mg/kg, ip administered for 3 consecutive days post infection measured on day 9 post infection relative to control; format: functional; design: scale not given: the % may be the effect or the level left; procedure, shortened: as §2
[20] = system: Plasmodium falciparum; assay: Antiplasmodial activity against of female Plasmodium falciparum NF54 gametocytes assessed as inhibition of xanthurenic acid-stimulated gamete formation at 1 uM preincubated for 24 to 48 hrs followed by xanthurenic acid stimulation and measured after 20 mins by automated time-lapse microscopy relative to control; format: functional; procedure, shortened: as §4
[21] = system: Plasmodium falciparum; assay: Antiplasmodial activity against Plasmodium falciparum assessed as fractional inhibitory concentration index at IC50 concentration in presence of artesunate by isobologram plot analysis
[22] = system: Plasmodium falciparum; assay: Antiplasmodial activity against early ring stage of Plasmodium falciparum assessed as increase in free heme levels after 32 hrs by UV-Vis spectrophotometry; format: functional, organism-based
[23] = system: Plasmodium falciparum; assay: Plasmodicidal activity against Plasmodium falciparum 3D7A infected in erythrocytes assessed as parasite survival at 10 times IC50 pre-incubated for 24 hrs followed by compound washout and measured after 24 hrs by […] incorporation assay (reference value: 100%); format: functional
[24] = system: Plasmodium falciparum; assay: Antiplasmodial activity against chloroquine/pyrimethamine/sulfadoxine-resistant blood parasite forms of Plasmodium falciparum K1 infected in RBC by SYBR green assay; format: functional, organism-based; conditions: K1, Erythrocyte
Procedure, shortened: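 Sorbitol-synchronised K1 culture, mostly rings, at 0.5% parasitemia and 2% hematocrit exposed to serial compound dilutions (0.05% DMSO) in triplicate. Cells lysed with Tris/EDTA/saponin/Triton buffer containing SYBR green I; fluorescence read at 485/535 nm, uninfected erythrocytes as background. IC50 from curve fit versus drug-free growth.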

[25] = system: Plasmodium berghei; assay: Antiplasmodial activity against Plasmodium berghei NK65 infected in Swiss mouse assessed as assessed as mouse survival at 50 mg/kg, ip administered via gavage for 3 consecutive days post infection measured on day 9 post infection (reference value: 19 +/- 5 days); format: functional
[26] = system: Plasmodium falciparum; assay: Antiplasmodial activity against early ring stage of Plasmodium falciparum assessed as decrease in hemozoin accumulation after 32 hrs by UV-Vis spectrophotometry; format: functional, organism-based
[27] = system: Plasmodium berghei; assay: Antiplasmodial activity against Plasmodium berghei NK65 infected in Swiss mouse assessed as reduction in parasitemia at 50 mg/kg, ip administered for 3 consecutive days post infection measured on day 7 post infection relative to control; format: functional; design: scale not given: the % may be the effect or the level left; procedure, shortened: as §2
[28] = system: Mus musculus; assay: Toxicity in Swiss mouse assessed as effect on body weight at 1000 mg/kg, po measured after 30 days; format: organism-based; conditions: in vivo, 720 h; procedure, shortened: as §1
[29] = system: Plasmodium falciparum; assay: Plasmodicidal activity against Plasmodium falciparum 3D7A infected in erythrocytes assessed as parasite survival at 10 times IC50 pre-incubated for 48 hrs followed by compound washout and measured after 24 hrs by […] incorporation assay (reference value: 100%); format: functional
[30] = system: Plasmodium berghei; assay: Antiplasmodial activity against Plasmodium berghei NK65 infected in Swiss mouse assessed as reduction in parasitemia at 50 mg/kg, ip administered for 3 consecutive days post infection measured on day 5 post infection relative to control; format: functional; design: scale not given: the % may be the effect or the level left; procedure, shortened: as §2

SMILES | Activity [1] | Activity [2] | Survival [3] | IC50 [4] | IC50 [5] | IC50 ([6]; read-out: IC50) | Activity [7] | IC50 [8] | Activity [12] | Activity [13] | Activity [14] | IC50 [15] | other results
COc1ccc2c(c1)nc(-c1ccc(Cl)cc1)c1[nH]ccc12 | Non-Toxic | 0% | 22 days | 500 nM | 380 nM | 600 nM | 0% | 460 nM | Active | Non-Toxic | 0% | 600 nM | EC50 [9]: > 250000 nM; remaining at 0.5 h, 4 µM [10]: 15%; selectivity ratio [11]: > 417
COc1ccc2c(c1)nc(-c1ccc(NC(=O)OC(C)(C)C)cc1)c1[nH]ccc12 | Non-Toxic | 55% | 25 days | 28 nM | 50 nM | 39 nM | 62% | 33 nM | Active | Non-Toxic | 54% | 39 nM | Activity [16]: Non-Toxic; IC50 [17]: 76 nM; inhibition at 1 µM [18]: 7%; Activity [19]: 58%; inhibition at 1 µM [20]: 2%; FIC [21]: 1; Activity [22]: Dose-dependent effect; IC50 ([6]; read-out: pIC50 (converted)): 39.8 nM; Survival [23]: 14%; IC50 [24]: 41 nM; Survival [25]: 24 days; Activity [26]: Dose-dependent effect; Activity [27]: 34%; Activity [28]: Non-Toxic; Survival [29]: 6%; Activity [30]: 61%

— ChEMBL document CHEMBL4145611, “Discovery of Marinoquinolines as Potent and Fast-Acting Plasmodium falciparum Inhibitors with in Vivo Activity” (J Med Chem, 2018)
